# High-throughput results deposited in PubChem by Broad Institute.
# IDH1 R132H inh: IDH1 R132H (human) inhibition; IDH1 R132H reductase, diaphorase/resazurin fluorescence, 60 min; inhibition, % at 10 µM; hit rate 0.18% among 70,000; in the data active = inhibition above about 34%; inconclusive = no clear call, values can overlap the other calls; inactive = below about 11%;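 also: 0% = DMSO and 100% = no enzyme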
# KDM4C inh: KDM4C (human) demethylase inhibition; inhibition, % at 12.5 µM; AID 720574; hit rate 0.15% among 96,000; Q9H3R0; GST-KDM4C 2-372, H3K9me3 peptide, LANCE TR-FRET;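 active = mean replicate inhibition above about 25%, with at least 55% of replicates also reaching it, limit read from the data, passing the limit was not always enough; inconclusive = only one of those two conditions met; inactive = neither condition met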
# Target sequence (Q9H3R0 2-372 limits assumed): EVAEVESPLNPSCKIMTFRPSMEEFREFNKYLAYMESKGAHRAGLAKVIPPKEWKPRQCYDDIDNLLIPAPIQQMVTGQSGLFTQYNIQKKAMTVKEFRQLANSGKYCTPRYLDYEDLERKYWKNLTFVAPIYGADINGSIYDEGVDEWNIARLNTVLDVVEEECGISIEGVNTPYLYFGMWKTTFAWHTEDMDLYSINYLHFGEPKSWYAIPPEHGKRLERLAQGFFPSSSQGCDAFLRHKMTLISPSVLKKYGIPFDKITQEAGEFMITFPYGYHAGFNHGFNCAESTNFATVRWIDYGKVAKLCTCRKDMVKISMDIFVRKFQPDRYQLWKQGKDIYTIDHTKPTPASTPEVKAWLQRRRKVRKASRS
#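 Test system – GST-tagged GASC-1 (JMJD2C) catalytic fragment, aa 2-372 · Medium – HEPES buffer, pH 7.5, plus ascorbate · Reagent – H3K9me3 peptide with Fe(II)/2OG · Compound – one test concentration per compound · Timing – 30 min reaction, 60 min detection, RT · Technique – TR-FRET with Eu antibody and ULight streptavidin, EDTA stop · Read-out basis – inhibition from TR-FRET ratio decrease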
# Pf Dd2 inh: inhibitors of Plasmodium falciparum Dd2 growth; P. falciparum Dd2 growth, SYBR Green, 72 h; hits give low values; hit rate 2.3% among 94,000; activity change, % at 10 µM; AID 1159554; in the data active = activity change below about -80%; inconclusive = no clear call, values can overlap the other calls
# T cruzi growth-1: T. cruzi proliferation inhibition; T. cruzi beta-gal in NIH3T3, GalScreen luminescence, 90 h; inhibition, % at 8.34 µM; hit rate 5.9% among 77,000; AID 624255;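 active = mean inhibition above about 93%, with at least 55% of replicates each passing it, limit read from the data, passing the limit was not always enough; inconclusive = only one of those two conditions holds; inactive = neither condition holds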
# T cruzi growth-2: Trypanosoma cruzi proliferation inhibition | shares compounds with T cruzi growth-1 | T. cruzi beta-gal in NIH3T3, GalScreen luminescence, 90 h | inhibition, % at 8.35 µM | hit rate 72% among 5,600 | AID 651739;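 active = mean replicate inhibition above about 95% and at least 55% of replicates individually reaching it, limit read from the data; inconclusive = only one of the two criteria is met; inactive = neither criterion is met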
# T cruzi growth-3: inhibitors of T. cruzi proliferation | inhibition, % at 2.09 µM | shares compounds with T cruzi growth-1 | hit rate 21% among 5,600 | T. cruzi beta-gal in NIH3T3, GalScreen luminescence, 90 h;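 active = mean inhibition above about 95%, with at least 55% of replicates also reaching it, limit read from the data; inconclusive = meets just one of the two conditions; inactive = meets neither condition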;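 also: plate controls were neutral control median for no effect and positive control median for full effect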
# 3T3 cytotox: NIH/3T3 (mouse) viability loss; cytotoxicity (signal decrease), % at 8.35 µM; NIH/3T3 viability, CellTiter-Glo ATP luminescence, 90 h; hit rate 14% among 5,600; shares compounds with T cruzi growth-1;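 active = mean signal decrease across replicates above about 35% based on untreated-well scatter, with enough replicates individually passing, limit read from the data; inconclusive = no rule stated though some were filed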;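 also: 0% = median of neutral control wells and 100% = median of positive control wells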
# NIH3T3 tox 2: NIH/3T3 (mouse) viability loss; shares compounds with T cruzi growth-1; NIH/3T3 viability, CellTiter-Glo ATP luminescence, 90 h; inhibition, % at 24.9 µM; hit rate 56% among 5,600; AID 651744;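 active = mean loss of cell viability signal at or above a set limit, and enough replicates individually reaching it; inconclusive = meets only the mean limit or only the replicate share; inactive = meets neither condition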;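 also: 0% = median of neutral control wells and 100% = median of positive control wells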
# Numbers without * were called inactive; ? = inconclusive; . = no result given. Hits are enriched below; roughly 5.8% of the tested compounds scored in any of these assays.
SMILES,IDH1 R132H inh,KDM4C inh,Pf Dd2 inh,T cruzi growth-1,T cruzi growth-2,T cruzi growth-3,3T3 cytotox,NIH3T3 tox 2
N#C[C@H]1[C@@H](c2ccc(C#CC3(O)CCCC3)cc2)[C@H](CO)N1C(=O)C1CCC1,.,-4.2,-24.1,99.2*,104.5*,87.6,-3.2,68.7*
COc1ccc(S(=O)(=O)N(C)C[C@@H]2OCCCC[C@H](C)Oc3ccc(NC(=O)Nc4ccc(C(F)(F)F)cc4)cc3C(=O)N([C@@H](C)CO)C[C@@H]2C)cc1,2.5,-0.6,-79.1,97.2*,111.3*,114.7*,27.3,3.8
Cc1noc(C)c1S(=O)(=O)Nc1ccc2c(c1)C(=O)N([C@H](C)CO)C[C@@H](C)[C@H](CN(C)S(=O)(=O)c1ccc(Cl)cc1)OCCCC[C@@H](C)O2,.,-0.5,?,103.6*,106.8*,81.6,14.5,8.6
O=C(C1CC1)N1CC[C@@H]2[C@@H](CO)Nc3ccc(-c4ccc(F)cc4)cc3[C@@H]21,.,0.7,2.1,84.1,.,.,.,.
COc1ccc(-c2ccc([C@H]3[C@H](CO)N4CCCCN(C(=O)c5ccc6c(c5)OCO6)C[C@@H]34)cc2)cc1,.,-0.9,-46.9,110.7*,100.3*,61.6,32.4,90.4*
Cc1ccc(S(=O)(=O)N(C)C[C@@H]2OCCCC[C@@H](C)Oc3ccc(NC(=O)NC4CCCCC4)cc3C(=O)N([C@H](C)CO)C[C@H]2C)cc1,-0.5,-0.5,-81.2*,98.8*,108.9*,70.9,-20.2,-18.6
N#C[C@@H]1[C@H](c2ccc(C3=CCCCC3)cc2)[C@@H](CO)N1S(=O)(=O)c1ccccc1,.,-0.5,-13.5,37.6,.,.,.,.
CS(=O)(=O)c1ccc(-c2cc(Br)sc2-c2ccc(F)cc2)cc1,-0.2,.,.,.,.,.,.,.
COc1ccc(S(=O)(=O)Nc2ccc3c(c2)C(=O)N([C@H](C)CO)C[C@@H](C)[C@@H](CN(C)Cc2ccc4c(c2)OCO4)OCCCC[C@H](C)O3)cc1,.,0.8,-69.2,55.0,.,.,.,.
COCC(=O)N1C[C@@H](C)[C@@H](OC)CN(C)C(=O)c2cc(NC(=O)c3cnccn3)ccc2OC[C@@H]1C,0.0,0.3,9.2,55.7,.,.,.,.
O=C(C[C@@H]1CC[C@@H]2[C@H](COC[C@@H](O)CN2S(=O)(=O)c2ccccc2)O1)NCc1ccc(-c2ccccc2)cc1,.,-8.2,-90.5*,105.3*,105.1*,42.7,-1.2,13.3
CC(C)(C)[S@@](=O)N1Cc2cc(C(=O)NC3CCC3)nc(-c3cccc(Br)c3)c2[C@H]1CCO,.,-2.8,-76.8,.,.,.,.,.
C[C@@H]1CCCCO[C@@H](CN(C)C)[C@H](C)CN([C@H](C)CO)C(=O)c2cc(NC(=O)CCCCCC(=O)Nc3ccccc3N)ccc2O1,.,0.1,43.4,73.4,.,.,.,.
C[C@@H]1CN([C@@H](C)CO)C(=O)c2cccc(NC(=O)Nc3ccc4c(c3)OCO4)c2O[C@@H]1CN(C)CC1CCCCC1,.,-1.0,-11.1,38.0,.,.,.,.
N#C[C@H]1[C@H](c2ccc(C3=CCCCC3)cc2)[C@H](CO)N1C(=O)NC1CCCC1,.,-1.5,-36.6,.,.,.,.,.
O=C(C[C@H]1CC[C@@H]2[C@H](COC[C@H](O)CN2C(=O)Nc2ccc(C(F)(F)F)cc2)O1)NCC1CCCCC1,.,-1.2,-44.8,.,.,.,.,.
O=C(c1ccc(F)cc1)N1CCCCN2[C@H](CO)[C@H](c3ccc(/C=C/c4ccccc4)cc3)[C@@H]2C1,.,-1.5,-17.5,110.9*,106.8*,?,23.3,105.2*
CCCC#Cc1ccc([C@@H]2[C@@H](CO)N3CCCCN(C(=O)c4ccc5c(c4)OCO5)C[C@@H]23)cc1,.,-0.6,-9.3,121.9*,107.5*,76.4,38.0*,102.4*
CCCC(=O)Nc1ccc2c(c1)C(=O)N(C)C[C@@H](OC)[C@H](C)CN(Cc1cc(F)ccc1F)[C@H](C)CO2,0.1,-0.5,-64.1,68.9,.,.,.,.
O=C(C1CCC1)N1CCCCN2[C@@H](CO)[C@@H](c3ccc(C#CC4CCCC4)cc3)[C@@H]2C1,.,.,-55.6,85.8,.,.,.,.
COc1ccccc1C#Cc1ccc([C@@H]2[C@H](C#N)N(C(=O)C3CCC3)[C@H]2CO)cc1,.,4.3,-52.3,?,102.9*,111.2*,30.6,28.2*
COc1ccc(S(=O)(=O)N(C)C[C@H]2Oc3cc(C4=CCCC4)ccc3S(=O)(=O)N([C@H](C)CO)C[C@@H]2C)cc1,-2.5,1.8,-66.3,51.0,.,.,.,.
C[C@H]1CN([C@@H](C)CO)C(=O)c2cccc(N(C)C)c2O[C@@H]1CN(C)C(=O)Nc1cccc2ccccc12,2.2,2.0,1.9,16.2,.,.,.,.
O=C(c1ccccn1)N1CC[C@@H]2[C@H](CO)Nc3ccc(-c4ccccc4F)cc3[C@@H]21,.,-0.2,-5.1,83.9,.,.,.,.
CC(C)CC#Cc1ccc2c(c1)O[C@@H](CN(C)CC1CCOCC1)[C@@H](C)CN([C@@H](C)CO)S2(=O)=O,-6.6,-0.4,-49.0,?,110.3*,?,25.5,105.1*
SMILES,IDH1 R132H inh,KDM4C inh,Pf Dd2 inh,T cruzi growth-1,T cruzi growth-2,T cruzi growth-3,3T3 cytotox,NIH3T3 tox 2
COc1cccc(-c2ccc3c(c2)[C@H]2[C@H](CCN2S(=O)(=O)c2ccc(F)cc2)[C@H](CO)N3C)c1,.,-1.4,8.0,101.0*,103.1*,100.0*,31.7,6.0
CC(C)CC#Cc1ccc([C@H]2[C@@H](CO)N3CCCCN(C(=O)Nc4ccccc4)C[C@H]23)cc1,.,-1.3,-22.9,37.2,.,.,.,.
COc1ccccc1C#Cc1ccc2c(c1)O[C@@H](CN(C)Cc1ccncc1)[C@H](C)CN([C@H](C)CO)S2(=O)=O,0.2,1.0,?,121.4*,96.3*,97.0*,82.6*,105.1*
CC(C)CC#Cc1ccc2c(c1)O[C@H](CN(C)Cc1ccccc1)[C@@H](C)CN([C@@H](C)CO)S2(=O)=O,0.0,-1.6,-47.6,123.5*,100.0*,114.3*,-4.6,103.8*
O=C(NCC[C@H]1CC[C@H](NS(=O)(=O)c2ccc(Cl)cc2)[C@@H](CO)O1)c1ccc2c(c1)OCO2,0.2,-0.7,3.4,34.1,.,.,.,.
C[C@@H]1CN([C@@H](C)CO)C(=O)c2cc(NC(=O)Nc3ccc(C(F)(F)F)cc3)ccc2O[C@@H]1CN(C)Cc1ccc(-c2ccccc2)cc1,.,-1.4,-22.9,120.4*,101.6*,97.8*,55.8*,103.2*
COc1cccc(CN2CCCCN3[C@H](CO)[C@@H](c4ccc(-c5cccnc5)cc4)[C@H]3C2)c1,.,0.2,-55.6,29.9,.,.,.,.
COc1ccc(S(=O)(=O)N(C)C[C@H]2Oc3cc(C4=CCCC4)ccc3S(=O)(=O)N([C@@H](C)CO)C[C@H]2C)cc1,0.5,7.0,-28.3,121.6*,101.5*,105.0*,45.5*,54.5*
